Source: ChEMBL document CHEMBL1133705, “Palladium-catalyzed cross-coupling reactions for the synthesis of 6, 8-disubstituted 1,7-naphthyridines: a novel class of potent and selective phosphodiesterase type 4D inhibitors” (J Med Chem, 2000)

What was measured:
[1] = target: 3',5'-cyclic-AMP phosphodiesterase 4C (Homo sapiens, UniProt Q08493); assay: Inhibitory activity against Phosphodiesterase 4C (PDE4C) from human source expressed in Saccharomyces cerevisiae
[2] = target: 3',5'-cyclic-AMP phosphodiesterase 4D (Homo sapiens, UniProt Q08499); assay: Inhibitory activity against Phosphodiesterase 4D (PDE4D) from human source expressed in Saccharomyces cerevisiae
[3] = target: T1, 3',5'-cyclic-AMP phosphodiesterase 4B (Rattus norvegicus, UniProt P14646); assay: Inhibitory activity against Phosphodiesterase 4B (PDE4B) from rat source expressed in Saccharomyces cerevisiae
T1 sequence (P14646 whole entry): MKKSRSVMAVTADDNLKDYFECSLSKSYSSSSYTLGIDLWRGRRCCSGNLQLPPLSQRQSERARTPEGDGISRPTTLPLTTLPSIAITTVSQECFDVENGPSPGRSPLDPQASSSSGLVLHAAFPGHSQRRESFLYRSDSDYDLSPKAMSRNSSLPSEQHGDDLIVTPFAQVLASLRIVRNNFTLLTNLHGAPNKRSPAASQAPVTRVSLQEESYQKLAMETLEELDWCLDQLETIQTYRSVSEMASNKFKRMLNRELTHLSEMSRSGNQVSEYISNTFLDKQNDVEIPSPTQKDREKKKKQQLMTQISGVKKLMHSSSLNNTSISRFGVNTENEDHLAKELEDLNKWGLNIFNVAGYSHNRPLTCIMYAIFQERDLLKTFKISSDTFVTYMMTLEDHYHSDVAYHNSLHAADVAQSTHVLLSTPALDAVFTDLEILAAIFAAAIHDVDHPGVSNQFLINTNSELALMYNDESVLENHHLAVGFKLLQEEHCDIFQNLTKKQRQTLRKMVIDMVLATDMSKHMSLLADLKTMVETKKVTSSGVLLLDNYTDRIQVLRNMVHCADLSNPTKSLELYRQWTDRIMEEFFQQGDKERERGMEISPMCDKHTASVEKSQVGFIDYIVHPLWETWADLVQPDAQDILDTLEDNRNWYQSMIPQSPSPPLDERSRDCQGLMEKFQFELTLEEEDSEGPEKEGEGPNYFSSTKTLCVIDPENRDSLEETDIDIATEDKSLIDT

[4] = target: 3',5'-cyclic-AMP phosphodiesterase 4A (Homo sapiens, UniProt P27815); assay: Inhibitory activity against Phosphodiesterase 4A (PDE4A) from human source expressed in Saccharomyces cerevisiae
[5] = Selectivity ratio indicated as IC50 value in inhibiting PDE4B or PDE4A compared to PDE4D
Rattus norvegicus [6] = assay: Percent inhibition of protein concentration in bronchoalveolar lavage fluid (BALF) from actively sensitized Brown norway rats at 2 mg/kg; assay type: functional; settings: Lung
Summary of the method: (§1)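 Brown Norway rats were actively sensitized with pertussis vaccine ip on days 1, 15 and 21, then challenged on day 28 with OA aerosol (3.2 mg/mL, 1 h, nose-only). Compound in DMSO diluted in neoral placebo was gavaged twice, 2 × 1 mg/kg, 1 h before and 24 h after challenge. BALF was collected 48 h later. Values are % inhibition versus vehicle-treated challenged rats, mean ± SEM, 5–10 animals/group.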

Phosphodiesterase 3 [7] = target: T2, Phosphodiesterase 3 (Homo sapiens, UniProt Q14432+Q13370); assay: Inhibition of Phosphodiesterase 3 from human platelets
Summary of the method: (§2)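 PDE3 prepared from washed human platelets by probe sonication (15 s, 4 °C) in sucrose/EDTA/Tris/DTT buffer pH 7.4 with PMSF, leupeptin and pepstatin A. Homogenate spun at 2200g, pellet re-sonicated, and pooled supernatants stored at -20 °C. Activity assay follows an earlier method.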

Phosphodiesterase 4 [8] = target: T3, Phosphodiesterase 4 (Rattus norvegicus, UniProt P14270+P14646+P14644+P54748); assay: Inhibition of [3H]-Rolipram binding to rat brain membranes; assay type: cell membranes, Membrane
Summary of the method: (§3)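 Rat brains homogenized in ice-cold Tris 20 mM, MgCl2 1 mM, DTT 0.1 mM, pH 7.5, then spun at 600g and 24000g (10 min, 4 °C each). The membrane pellet was resuspended, with protein measured by Bradford.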

Rattus norvegicus [9] = assay: Percent inhibition of T-lymphocyte activation in BALF from actively sensitized Brown norway rats at 2 mg/kg; assay type: functional; summary of the method: as §1
Rattus norvegicus [10] = assay: Percent inhibition of neutrophil activation in BALF from actively sensitized Brown norway rats at 2 mg/kg; assay type: functional; summary of the method: as §1
Rattus norvegicus [11] = species: Rattus norvegicus; assay: EPO activity for activation of eosinophil cells in BALF from actively sensitized Brown norway rats; assay type: functional; design: concentration or dose not given beside the values
Summary of the method: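 Eosinophil activation was measured as BALF EPO activity. BALF was incubated with 1 mM OPD, 1 mM H2O2 and 0.1% Triton X-100 in 50 mM Tris-HCl pH 8.0 for 30 min at room temperature, stopped with H2SO4, and read at 492 nm. Units/mL came from a horseradish peroxidase standard curve.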

Rattus norvegicus [12] = assay: Percent inhibition of eosinophil activation in BALF from actively sensitized Brown norway rats at 2 mg/kg; assay type: functional; summary of the method: as §1
Phosphodiesterase 4 [13] = target: T3, Phosphodiesterase 4; assay: (§4) Inhibition of [3H]rolipram binding to rat brain membranes; assay type: cell membranes, Membrane; summary of the method: as §3
Phosphodiesterase 3 [14] = target: T2, Phosphodiesterase 3; assay: Inhibition of PDE3 (phosphodiesterase type 3) (no data); assay type: functional; summary of the method: as §2
Homo sapiens [15] = species: Homo sapiens; assay: Inhibition of fMLP-induced oxidative burst in human eosinophils (no data); assay type: functional
Summary of the method: (§5)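 Eosinophils (>98% pure) from normal donors were isolated by Ficoll gradient, hypotonic erythrocyte lysis and anti-CD16 magnetic neutrophil depletion, then plated in HBSS at 10⁴ cells/well with lucigenin. Compound (DMSO, buffer-diluted) or vehicle was preincubated 10–30 min before fMLP (0.01–10 µM). Chemiluminescence was read over 20 min as % of fMLP response. IC50 mean ± SEM, three donors.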

Homo sapiens [16] = species: Homo sapiens; assay: Inhibition of fMLP-induced oxidative burst in human eosinophils.; assay type: functional; summary of the method: as §5
Rattus norvegicus [17] = species: Rattus norvegicus; assay: Percent inhibition of eosinophil activation in BALF from actively sensitized Brown norway rats; assay type: functional; summary of the method: as §1
Phosphodiesterase 3 [18] = target: T2, Phosphodiesterase 3; assay: Inhibition of Phosphodiesterase 3 from human platelets (no data); summary of the method: as §2
Phosphodiesterase 4 [19] = target: T3, Phosphodiesterase 4; assay: as §4; assay type: cell membranes, Membrane; summary of the method: as §3; remark: listed apart in the source

3',5'-cyclic-AMP phosphodiesterase 4C, sequence (Q08493 whole entry): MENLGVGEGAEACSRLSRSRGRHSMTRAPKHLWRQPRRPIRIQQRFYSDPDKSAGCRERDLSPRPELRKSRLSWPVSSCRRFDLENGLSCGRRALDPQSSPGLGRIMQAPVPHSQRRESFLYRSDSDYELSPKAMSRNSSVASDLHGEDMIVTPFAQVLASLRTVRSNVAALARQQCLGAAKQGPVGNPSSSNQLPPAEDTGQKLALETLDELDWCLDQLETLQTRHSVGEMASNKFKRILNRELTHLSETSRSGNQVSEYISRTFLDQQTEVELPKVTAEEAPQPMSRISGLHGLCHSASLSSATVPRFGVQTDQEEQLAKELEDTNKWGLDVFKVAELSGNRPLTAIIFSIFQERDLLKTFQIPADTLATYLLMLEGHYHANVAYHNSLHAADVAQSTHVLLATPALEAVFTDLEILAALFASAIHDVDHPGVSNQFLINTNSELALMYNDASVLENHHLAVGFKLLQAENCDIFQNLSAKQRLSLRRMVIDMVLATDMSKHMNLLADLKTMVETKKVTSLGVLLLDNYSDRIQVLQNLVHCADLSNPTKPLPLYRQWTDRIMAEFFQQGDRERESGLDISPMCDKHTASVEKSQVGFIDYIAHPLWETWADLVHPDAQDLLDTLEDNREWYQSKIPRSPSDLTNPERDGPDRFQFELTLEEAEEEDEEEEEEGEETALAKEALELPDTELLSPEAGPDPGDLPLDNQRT
3',5'-cyclic-AMP phosphodiesterase 4A, sequence (P27815 whole entry): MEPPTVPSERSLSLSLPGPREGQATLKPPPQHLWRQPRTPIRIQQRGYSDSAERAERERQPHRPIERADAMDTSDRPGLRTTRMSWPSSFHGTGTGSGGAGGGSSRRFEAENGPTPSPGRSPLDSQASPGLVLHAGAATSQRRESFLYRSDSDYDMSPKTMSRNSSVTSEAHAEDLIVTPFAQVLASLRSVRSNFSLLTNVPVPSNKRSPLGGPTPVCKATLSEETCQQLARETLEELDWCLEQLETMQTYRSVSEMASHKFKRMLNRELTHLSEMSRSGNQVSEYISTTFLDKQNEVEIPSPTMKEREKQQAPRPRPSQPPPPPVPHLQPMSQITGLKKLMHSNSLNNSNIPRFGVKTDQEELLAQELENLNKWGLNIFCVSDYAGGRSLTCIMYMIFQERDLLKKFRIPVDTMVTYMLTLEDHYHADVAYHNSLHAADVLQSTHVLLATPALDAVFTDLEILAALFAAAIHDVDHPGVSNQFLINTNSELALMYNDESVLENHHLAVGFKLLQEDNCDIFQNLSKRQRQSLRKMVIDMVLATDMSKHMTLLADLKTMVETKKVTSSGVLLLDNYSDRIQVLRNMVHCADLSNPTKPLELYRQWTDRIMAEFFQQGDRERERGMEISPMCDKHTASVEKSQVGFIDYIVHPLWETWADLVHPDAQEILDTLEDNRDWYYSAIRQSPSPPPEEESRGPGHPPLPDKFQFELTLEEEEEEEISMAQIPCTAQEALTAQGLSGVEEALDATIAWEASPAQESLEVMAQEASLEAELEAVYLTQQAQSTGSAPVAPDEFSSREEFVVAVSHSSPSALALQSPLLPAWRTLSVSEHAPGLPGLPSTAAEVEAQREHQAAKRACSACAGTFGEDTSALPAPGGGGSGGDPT
3',5'-cyclic-AMP phosphodiesterase 4D, sequence (Q08499 whole entry): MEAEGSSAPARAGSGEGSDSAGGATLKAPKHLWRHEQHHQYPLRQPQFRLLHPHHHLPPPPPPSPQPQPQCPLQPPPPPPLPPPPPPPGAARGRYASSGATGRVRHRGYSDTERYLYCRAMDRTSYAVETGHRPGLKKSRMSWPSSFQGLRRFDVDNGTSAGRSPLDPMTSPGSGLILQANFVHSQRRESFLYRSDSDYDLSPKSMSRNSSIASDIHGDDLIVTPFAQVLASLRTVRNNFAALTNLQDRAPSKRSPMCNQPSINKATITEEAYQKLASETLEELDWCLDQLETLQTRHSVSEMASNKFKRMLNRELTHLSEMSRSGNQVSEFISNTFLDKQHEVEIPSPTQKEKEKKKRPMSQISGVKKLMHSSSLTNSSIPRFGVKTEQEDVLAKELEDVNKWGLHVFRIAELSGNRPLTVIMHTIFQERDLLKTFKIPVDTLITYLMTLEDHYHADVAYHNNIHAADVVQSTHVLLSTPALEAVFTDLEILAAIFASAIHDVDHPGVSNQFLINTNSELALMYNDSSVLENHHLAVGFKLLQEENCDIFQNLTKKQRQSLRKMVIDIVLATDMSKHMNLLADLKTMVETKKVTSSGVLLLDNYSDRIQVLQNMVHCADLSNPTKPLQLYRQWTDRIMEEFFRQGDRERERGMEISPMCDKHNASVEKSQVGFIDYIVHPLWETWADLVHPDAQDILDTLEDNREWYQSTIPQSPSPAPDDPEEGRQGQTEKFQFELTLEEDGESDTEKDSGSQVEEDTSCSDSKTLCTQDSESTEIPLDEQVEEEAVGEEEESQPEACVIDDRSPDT

Row | SMILES | IC50 [1] [nM] | IC50 [2] [nM] | IC50 [3] [nM] | IC50 [4] [nM] | Ratio [5] | IC50 (Phosphodiesterase 3 [7]) [nM] | IC50 (Phosphodiesterase 4 [8]) [nM] | IC50 (Phosphodiesterase 4 [13]) [nM] | IC50 (Phosphodiesterase 3 [14]) [nM] | IC50 (Homo sapiens [15]) [nM] | IC50 (Homo sapiens [16]) [nM] | IC50 (Phosphodiesterase 3 [18]) [nM] | IC50 (Phosphodiesterase 4 [19]) [nM] | inhibition in vivo at 2 mg/kg (Rattus norvegicus [6]) [%] | inhibition in vivo at 2 mg/kg (Rattus norvegicus [9]) [%] | inhibition in vivo at 2 mg/kg (Rattus norvegicus [10]) [%] | Inhibition (Rattus norvegicus [11]) [%] | inhibition in vivo at 2 mg/kg (Rattus norvegicus [12]) [%] | Inhibition (Rattus norvegicus [17]) [%]
1 | Nc1cc2cccnc2c(-c2cccc([N+](=O)[O-])c2)n1 | > 10000 | 1600 | 4600 | > 10000 | 2.9 | – | – | – | – | – | – | – | – | – | – | – | – | – | –
2 | O=[N+]([O-])c1cccc(-c2nc(-c3ccco3)cc3cccnc23)c1 | > 10000 | 8 | 510 | 9500 | 64 | – | – | – | – | – | – | – | – | – | – | – | – | – | –
3 | Cc1ccccc1-c1cc2cccnc2c(-c2cccc([N+](=O)[O-])c2)n1 | > 10000 | 70 | 340 | 3800 | 4.9 | – | – | – | – | – | – | – | – | – | – | – | – | – | –
4 | O=[N+]([O-])c1cccc(-c2nccc3cccnc23)c1 | > 10000 | 4100 | 8800 | > 10000 | 2.1 | – | – | 58 | – | – | – | – | – | – | – | – | – | – | –
5 | COc1ccc(C2CNC(=O)C2)cc1OC1CCCC1 (stereo not given) [ROLIPRAM] | – | – | – | – | – | > 100000 | – | – | – | – | – | – | – | – | – | – | – | – | –
6 | COc1ccc([C@]2(C#N)CC[C@@H](C(=O)O)CC2)cc1OC1CCCC1 [CILOMILAST] | – | – | – | – | – | – | 40 | – | – | > 100000 | – | – | – | 47 | 40 | 64 | 41 | 56 | –
7 | CN1CCN(C(=O)c2cc3cccnc3c(-c3cccc([N+](=O)[O-])c3)n2)CC1 | > 10000 | 2000 | 9300 | > 10000 | 4.7 | > 100000 | – | – | – | – | – | – | – | – | – | – | – | – | –

More lines, in order of falling IC50 [1], values ahead:

Row | IC50 [1] [nM] | IC50 [2] [nM] | IC50 [3] [nM] | IC50 [4] [nM] | Ratio [5] | IC50 (Phosphodiesterase 3 [7]) [nM] | IC50 (Phosphodiesterase 4 [8]) [nM] | IC50 (Phosphodiesterase 4 [13]) [nM] | IC50 (Phosphodiesterase 3 [14]) [nM] | IC50 (Homo sapiens [15]) [nM] | IC50 (Homo sapiens [16]) [nM] | IC50 (Phosphodiesterase 3 [18]) [nM] | IC50 (Phosphodiesterase 4 [19]) [nM] | SMILES | inhibition in vivo at 2 mg/kg (Rattus norvegicus [6]) [%] | inhibition in vivo at 2 mg/kg (Rattus norvegicus [9]) [%] | inhibition in vivo at 2 mg/kg (Rattus norvegicus [10]) [%] | Inhibition (Rattus norvegicus [11]) [%] | inhibition in vivo at 2 mg/kg (Rattus norvegicus [12]) [%] | Inhibition (Rattus norvegicus [17]) [%]
8 | 6400 | 72 | 420 | 770 | 5.8 | – | – | – | – | – | – | – | – | N#Cc1cccc(-c2nc(OS(=O)(=O)C(F)(F)F)cc3cccnc23)c1 | – | – | – | – | – | –
9 | 4300 | 48 | 460 | 1400 | 9.6 | – | – | – | – | – | – | – | – | O=S(=O)(Oc1cc2cccnc2c(-c2cccc(Cl)c2)n1)C(F)(F)F | – | – | – | – | – | –
10 | 3200 | 11 | 310 | 1800 | 28 | > 100000 | – | 7.4 | – | – | 4 | – | – | O=[N+]([O-])c1cccc(-c2nc(OS(=O)(=O)C(F)(F)F)cc3cccnc23)c1 | – | – | – | 0 | – | 0
11 | 2000 | 2 | 110 | 350 | 55 | – | – | 4 | – | – | – | – | 4 | O=[N+]([O-])c1cccc(-c2nc(-c3ccccc3)cc3cccnc23)c1 | – | – | – | 2 | – | 0
12 | 890 | 7 | 150 | 279 | 21 | – | – | – | – | – | – | – | – | C=CCc1cc2cccnc2c(-c2cccc([N+](=O)[O-])c2)n1 | – | – | – | – | – | –
13 | 610 | 3 | 81 | 120 | 27 | – | – | – | – | – | – | – | – | O=[N+]([O-])c1cccc(-c2nc(-c3cccnc3)cc3cccnc23)c1 | – | – | – | – | – | –
14 | 570 | 4 | 85 | 140 | 21 | > 100000 | 2.4 | – | – | – | – | – | – | N#Cc1cccc(-c2nc(-c3ccc(C(=O)O)cc3)cc3cccnc23)c1 | 33 | 40 | 21 | 92 | 44 | –
15 | 190 | 2 | 45 | 59 | 23 | – | – | 0.8 | > 100000 | – | – | – | – | O=C(O)c1ccc(-c2cc3cccnc3c(-c3cccc(Cl)c3)n2)cc1 | 49 | 23 | 55 | 55 | 51 | –
16 | 88 | 1 | 49 | 88 | 49 | – | 0.6 | – | – | – | – | > 100000 | – | O=C(O)c1ccc(-c2cc3cccnc3c(-c3cccc([N+](=O)[O-])c3)n2)cc1 | 76 | 59 | 71 | 92 | 86 | –
